Activity calls are given as the source filed them. The calls are words filed in the database; no cut-off is given here.

For data set [1], the system named is A549. Nature of the data set: Induction of apoptosis in human A549 cells assessed as early apoptotic cells at 20 uM after 48 hrs by Annexin V-FITC/PI double staining based flow cytometric analysis (reference value: 2.04%). Format: functional. (In general: Flow cytometry measures light scatter and fluorescence of single cells or particles in a stream.)
For data set [2], the target named is T1, NEDD8-activating enzyme E1 regulatory subunit (Homo sapiens) (UniProt Q13564).
T1 sequence (whole entry): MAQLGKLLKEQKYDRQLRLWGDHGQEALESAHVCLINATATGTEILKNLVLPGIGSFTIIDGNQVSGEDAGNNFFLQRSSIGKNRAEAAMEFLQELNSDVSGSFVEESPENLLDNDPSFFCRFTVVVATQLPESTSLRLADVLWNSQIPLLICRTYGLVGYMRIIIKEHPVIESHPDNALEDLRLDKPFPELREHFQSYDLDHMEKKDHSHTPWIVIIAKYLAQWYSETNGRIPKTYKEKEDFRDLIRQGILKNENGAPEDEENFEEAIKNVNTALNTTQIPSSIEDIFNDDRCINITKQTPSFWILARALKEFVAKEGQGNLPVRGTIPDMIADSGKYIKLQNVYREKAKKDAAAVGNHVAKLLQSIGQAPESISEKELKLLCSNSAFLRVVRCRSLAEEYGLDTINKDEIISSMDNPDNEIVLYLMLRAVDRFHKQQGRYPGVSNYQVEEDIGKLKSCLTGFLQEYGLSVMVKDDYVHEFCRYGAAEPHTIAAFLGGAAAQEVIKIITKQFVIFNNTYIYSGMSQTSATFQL
As to the kind of experiment: Inhibition of NAE-mediated UBE2M neddylation in human A549 cells at 12.5 to 25 uM measured after 6 to 12 hrs by Western blot analysis. Format: cell-based. The settings on record: dose 12.5-25 µM, time 6-12 hrs. The method in brief: (§1)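 A549 cells were treated 6 or 12 h with graded concentrations (4.5–75 μM) against a 0.1% DMSO control. Cells were washed in cold PBS, lysed in RIPA on ice and cleared by centrifugation, and protein was normalized. Cullin-Nedd8 was resolved on non-reducing SDS-PAGE and Wee1/p27 under reducing conditions, then detected by Western blot.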
(In western blotting, separated proteins are transferred to a membrane and probed.)

The test system of data set [3] is A549. As to the kind of experiment: Induction of apoptosis in human A549 cells assessed as necrotic cells at 10 uM after 48 hrs by Annexin V-FITC/PI double staining based flow cytometric analysis (reference value: 1.57%). Format: functional.
Data set [4] relates to A549. As to the kind of experiment: Antitumor activity against human A549 cells xenografted in nude mouse assessed as decrease in tumor volume at 30 mg/kg, ip qd for 5 days on and 2 days off dosing and measured after 24 days post-treatment. The data set is classed as functional, organism-based. The conditions noted are these: time 24.0 day. In short, it runs like this: (§2)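 Female nude mice were inoculated subcutaneously with 2×10^6 A549 cells in 0.1 mL PBS. At tumor volume 70–100 mm³, mice were randomized into 5 groups of 6. Dosing was ip or oral gavage, once daily on a 5-days-on/2-days-off schedule, with 10% 2-hydroxypropyl-β-cyclodextrin/water as vehicle control. Body weight and tumor volume were measured every two days; tumors were weighed at sacrifice. Significance by two-tailed Student's t-test.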

Data set [5] is described as follows: Toxicity in nude mouse assessed as effect on body weight at 30 mg/kg, qd after 24 days. The conditions noted are these: in vivo, 576 h, time 24 day. Format: organism-based. The method in brief:
as §2

For data set [6], the system named is A549. As to the kind of experiment: Antitumor activity against human A549 cells xenografted in nude mouse assessed as inhibition of tumor growth at 60 mg/kg, po qd for 5 days on and 2 days off dosing and measured after 24 days post-treatment. The settings on record: time 24.0 day. Format: functional, organism-based. In short, it runs like this:
as §2
For orientation: A xenograft is tissue or cells of one species grown in another, often human tumour cells in immunodeficient mice.

The subject of data set [7] is A549. Nature of the data set: Induction of apoptosis in human A549 cells assessed as late apoptotic cells at 10 uM after 48 hrs by Annexin V-FITC/PI double staining based flow cytometric analysis (reference value: 4.62%). Format: functional.
Data set [8] has as its system A549. As to the kind of experiment: Induction of apoptosis in human A549 cells assessed as increase in PARP cleavage at 12.5 uM by Western blot analysis. Format: functional, cell-based.
Data set [9] has as its system A549. Nature of the data set: Antiproliferative activity against human A549 cells assessed as inhibition of cell proliferation at 100 uM incubated for 48 hrs by CCK-8 assay relative to control. The data set is classed as functional. The arrangement: scale not given: the % may be the effect or the level left. In short, it runs like this:
(§3)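 Cells from ATCC, passaged six times, grown in DMEM with 10% FBS and penicillin/streptomycin at 37 °C under 5% CO2. Seeded at 2500 cells/well, cultured overnight, treated 48 h, viability read by CCK-8. Run in triplicate; values are the mean of three experiments.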

In data set [10] the target is T1, NEDD8-activating enzyme E1 regulatory subunit (Homo sapiens). Nature of the data set: Inhibition of NAE-mediated neddylation in human A549 cells assessed as suppression of cullin5-Nedd8 adduct formation at 12.5 to 25 uM measured after 6 to 12 hrs by Western blot analysis. The data set is classed as cell-based. The conditions noted are these: dose 12.5-25 µM, time 6-12 hrs. The method in brief:
as §1

In data set [11] the target is T2, NEDD8-activating enzyme E1 catalytic subunit (Homo sapiens, UniProt Q8TBC4).
T2 sequence (Q8TBC4 whole entry): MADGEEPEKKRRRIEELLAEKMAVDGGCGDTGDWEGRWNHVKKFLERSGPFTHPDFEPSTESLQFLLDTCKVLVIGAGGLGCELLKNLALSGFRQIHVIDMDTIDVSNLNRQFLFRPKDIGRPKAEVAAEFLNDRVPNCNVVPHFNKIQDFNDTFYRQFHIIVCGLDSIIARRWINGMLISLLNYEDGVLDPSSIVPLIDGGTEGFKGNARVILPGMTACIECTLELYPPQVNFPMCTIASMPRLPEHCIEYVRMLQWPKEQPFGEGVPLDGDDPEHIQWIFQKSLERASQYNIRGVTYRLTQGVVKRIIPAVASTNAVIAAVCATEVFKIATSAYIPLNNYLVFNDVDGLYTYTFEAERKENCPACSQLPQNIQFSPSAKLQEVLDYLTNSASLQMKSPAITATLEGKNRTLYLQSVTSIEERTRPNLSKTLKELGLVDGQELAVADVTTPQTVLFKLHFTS
Nature of the data set: Inhibition of NAE (unknown origin)-mediated neddylation assessed as suppression of cullin1-Nedd8 adduct formation preincubated for 10 mins followed by ATP addition and measured after 30 mins by immunoblot analysis.

The target in data set [12] is T1, NEDD8-activating enzyme E1 regulatory subunit (Homo sapiens). Nature of the data set: Inhibition of NAE-mediated neddylation in human A549 cells assessed as suppression of cullin4a-Nedd8 adduct formation at 12.5 to 25 uM measured after 6 to 12 hrs by Western blot analysis. The data set is classed as cell-based. The conditions noted are these: dose 12.5-25 µM, time 6-12 hrs. The method in brief:
as §1

Data set [13] shares this target. Nature of the data set: Inhibition of NAE-mediated neddylation in human A549 cells assessed as suppression of cullin1-Nedd8 adduct formation at 12.5 to 25 uM measured after 6 to 12 hrs by Western blot analysis. The data set is classed as cell-based. The settings on record: dose 12.5-25 µM, time 6-12 hrs. The method in brief:
as §1

Data set [14] deals with A549. As to the kind of experiment: Induction of apoptosis in human A549 cells assessed as necrotic cells at 40 uM after 48 hrs by Annexin V-FITC/PI double staining based flow cytometric analysis (reference value: 1.57%). The data set is classed as functional.
A short description of data set [15]: Cytotoxicity against human […] cells incubated for 48 hrs by CCK-8 assay. The data set is classed as cell-based. In short, it runs like this: as §3
The subject of data set [16] is A549. Nature of the data set: Induction of apoptosis in human A549 cells assessed as live cells at 10 uM after 48 hrs by Annexin V-FITC/PI double staining based flow cytometric analysis (reference value: 91.8%). Format: functional.
Data set [17] addresses T1, NEDD8-activating enzyme E1 regulatory subunit (Homo sapiens). As to the kind of experiment: Inhibition of NAE-mediated neddylation in human A549 cells assessed as suppression of cullin2-Nedd8 adduct formation at 12.5 to 25 uM measured after 6 to 12 hrs by Western blot analysis. Format: cell-based. The settings on record: dose 12.5-25 µM, time 6-12 hrs. The method in brief:
as §1

Data set [18] concerns A549. As to the kind of experiment: Induction of apoptosis in human A549 cells assessed as late apoptotic cells at 20 uM after 48 hrs by Annexin V-FITC/PI double staining based flow cytometric analysis (reference value: 4.62%). The data set is classed as functional.
For data set [19], the system named is A549. Nature of the data set: Induction of apoptosis in human A549 cells assessed as early apoptotic cells at 10 uM after 48 hrs by Annexin V-FITC/PI double staining based flow cytometric analysis (reference value: 2.04%). The data set is classed as functional.

In the case of `CCOc1nc2cccc(C(=O)NCCc3ccc(Cl)cc3Cl)c2n1Cc1ccc(-c2ccccc2-c2nnn[nH]2)cc1`, the Activity in [1] is recorded as 18.6%; in [3], 1.57%; in [5] it was “Non-Toxic”; in [7], 4.62%; in data set [9], 83.9%; in [14] it was 1.02%. Moreover, the Activity in [16] came out at 91.8%; in data set [18], 7.03%; in data set [19], 2.04%. In addition, the inhibition result in data set [2], in data set [10], in [12], in [13] and in data set [17] was “Active” each time. For the same compound, the outcome in [4], in data set [6] and in [8] was Active. Further, the IC50 in data set [11] is 5.51 µM; in data set [15], 76.1 µM.

In general, IC50 refers to the concentration that inhibits the measured activity by half.

Source of the values: ChEMBL document CHEMBL4732082, “Development of novel benzimidazole-derived neddylation inhibitors for suppressing tumor growth invitro and invivo” (Eur J Med Chem, 2021).
